Results on 1 molecule are retold here after ChEMBL document CHEMBL2150931, “Design, synthesis, and biological activity of a novel series of human sirtuin-2-selective inhibitors” (J Med Chem, 2012).

Experiment [1] addresses T1, Histone deacetylase 7 (Homo sapiens, UniProt Q8WUI4).
T1 sequence (Q8WUI4 whole entry): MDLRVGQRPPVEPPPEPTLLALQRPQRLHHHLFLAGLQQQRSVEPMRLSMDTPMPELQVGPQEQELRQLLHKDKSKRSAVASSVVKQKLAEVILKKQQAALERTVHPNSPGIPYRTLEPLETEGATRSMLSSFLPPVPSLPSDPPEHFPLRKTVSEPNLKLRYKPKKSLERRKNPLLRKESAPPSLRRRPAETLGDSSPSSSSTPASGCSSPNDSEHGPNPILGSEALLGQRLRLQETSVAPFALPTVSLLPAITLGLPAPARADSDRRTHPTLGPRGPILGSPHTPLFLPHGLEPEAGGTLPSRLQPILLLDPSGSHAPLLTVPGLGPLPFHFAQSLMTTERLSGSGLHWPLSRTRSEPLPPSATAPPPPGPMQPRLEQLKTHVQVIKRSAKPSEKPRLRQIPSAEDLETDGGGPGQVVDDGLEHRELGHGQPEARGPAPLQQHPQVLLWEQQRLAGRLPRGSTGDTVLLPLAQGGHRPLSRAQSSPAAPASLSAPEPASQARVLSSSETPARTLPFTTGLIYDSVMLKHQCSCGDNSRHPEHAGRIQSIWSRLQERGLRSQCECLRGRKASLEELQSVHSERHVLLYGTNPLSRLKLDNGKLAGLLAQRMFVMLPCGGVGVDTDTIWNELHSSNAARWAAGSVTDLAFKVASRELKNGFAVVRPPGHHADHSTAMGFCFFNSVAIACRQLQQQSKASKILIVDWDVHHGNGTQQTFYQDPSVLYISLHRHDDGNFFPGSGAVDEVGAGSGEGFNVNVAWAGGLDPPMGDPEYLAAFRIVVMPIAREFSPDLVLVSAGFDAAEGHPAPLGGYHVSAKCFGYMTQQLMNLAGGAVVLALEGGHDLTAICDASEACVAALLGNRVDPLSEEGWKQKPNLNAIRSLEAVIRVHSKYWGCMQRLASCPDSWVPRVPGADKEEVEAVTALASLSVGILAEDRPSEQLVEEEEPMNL
Description: Inhibition of HDAC7.

The target in experiment [2] is T2, NAD-dependent protein deacetylase sirtuin-2 (Homo sapiens, UniProt Q8IXJ6).
T2 sequence (Q8IXJ6 whole entry): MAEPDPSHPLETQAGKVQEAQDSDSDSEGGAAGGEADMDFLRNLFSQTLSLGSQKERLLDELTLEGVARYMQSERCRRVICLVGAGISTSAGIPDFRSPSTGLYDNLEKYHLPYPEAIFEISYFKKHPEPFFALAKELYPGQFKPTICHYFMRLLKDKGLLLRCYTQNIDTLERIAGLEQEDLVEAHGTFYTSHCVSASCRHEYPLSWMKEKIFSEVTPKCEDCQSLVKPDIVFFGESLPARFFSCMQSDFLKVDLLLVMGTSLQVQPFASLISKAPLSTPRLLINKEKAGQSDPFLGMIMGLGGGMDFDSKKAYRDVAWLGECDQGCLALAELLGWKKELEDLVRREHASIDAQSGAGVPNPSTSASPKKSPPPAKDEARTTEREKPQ
Description: Inhibition of human recombinant SIRT2 using Fluor de Lys-SIRT as substrate incubated for 60 mins prior to substrate addition measured after 60 mins by fluorimetric analysis. In a few lines:
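Human recombinant SIRT2 preincubated with 1 mM NAD⁺ and serial compound dilutions for 60 min at 37 °C, then 25 μM Fluor de Lys-SIRT substrate added. Reaction stopped at 60 min with Developer II containing nicotinamide. Fluorescence read 45 min later at ex 360/em 460 nm. % inhibition taken against control wells. IC₅₀ obtained by regression of log[Inh] vs logit % inhibition; means of ≥3 experiments.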

The target of experiment [3] is T3, NAD-dependent protein deacetylase sirtuin-1 (Homo sapiens) (UniProt Q96EB6).
T3 sequence (whole entry): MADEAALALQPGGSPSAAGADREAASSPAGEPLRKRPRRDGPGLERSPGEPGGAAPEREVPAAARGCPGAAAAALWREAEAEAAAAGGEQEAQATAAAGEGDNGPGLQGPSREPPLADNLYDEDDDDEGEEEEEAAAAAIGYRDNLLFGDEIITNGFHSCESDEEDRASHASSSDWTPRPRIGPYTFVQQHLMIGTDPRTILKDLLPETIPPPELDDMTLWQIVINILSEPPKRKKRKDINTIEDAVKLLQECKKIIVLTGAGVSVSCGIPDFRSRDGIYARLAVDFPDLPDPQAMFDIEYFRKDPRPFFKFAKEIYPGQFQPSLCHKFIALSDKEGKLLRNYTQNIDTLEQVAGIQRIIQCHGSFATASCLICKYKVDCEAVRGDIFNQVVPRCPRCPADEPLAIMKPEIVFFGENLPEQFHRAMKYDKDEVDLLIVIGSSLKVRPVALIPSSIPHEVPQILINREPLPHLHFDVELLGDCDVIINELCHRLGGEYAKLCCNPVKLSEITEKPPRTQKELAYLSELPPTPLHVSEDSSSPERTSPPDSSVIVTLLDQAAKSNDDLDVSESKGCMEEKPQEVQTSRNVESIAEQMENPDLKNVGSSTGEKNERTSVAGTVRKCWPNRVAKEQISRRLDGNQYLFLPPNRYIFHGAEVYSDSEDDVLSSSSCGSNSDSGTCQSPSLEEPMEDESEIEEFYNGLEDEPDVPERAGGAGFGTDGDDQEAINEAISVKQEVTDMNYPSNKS
In words: Inhibition of SIRT1 in human HCT116 cells assessed as increase in acetylated p53 at 1 to 10 uM after 8 hrs by Western blot analysis. The note with it: HCT-116. It is filed as cell-based. Put shortly:
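HCT116 cells grown in McCoy's 5A with 10% FBS. 5×10⁵ cells exposed 8 h to compound at 1 or 10 μM, alongside 20 μM etoposide. SDS lysates equalized by Bradford assay and run on 15% SDS-PAGE, then blotted onto nitrocellulose. Blots probed overnight at 4 °C for acetyl-p53, p53, acetyl-α-tubulin and α-tubulin, and detected by ECL. Signal given as acetylated/total protein ratio.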
For orientation: Immunoblotting shows a protein as a band on a membrane.

Experiment [4] has as its target Histone deacetylase 9 (Homo sapiens, UniProt Q9UKV0). Description: Inhibition of HDAC9.

Structures are written as SMILES. Activity calls are given as the source filed them. The rule behind the calls is not given here.

Histone deacetylase 9, sequence (Q9UKV0 whole entry): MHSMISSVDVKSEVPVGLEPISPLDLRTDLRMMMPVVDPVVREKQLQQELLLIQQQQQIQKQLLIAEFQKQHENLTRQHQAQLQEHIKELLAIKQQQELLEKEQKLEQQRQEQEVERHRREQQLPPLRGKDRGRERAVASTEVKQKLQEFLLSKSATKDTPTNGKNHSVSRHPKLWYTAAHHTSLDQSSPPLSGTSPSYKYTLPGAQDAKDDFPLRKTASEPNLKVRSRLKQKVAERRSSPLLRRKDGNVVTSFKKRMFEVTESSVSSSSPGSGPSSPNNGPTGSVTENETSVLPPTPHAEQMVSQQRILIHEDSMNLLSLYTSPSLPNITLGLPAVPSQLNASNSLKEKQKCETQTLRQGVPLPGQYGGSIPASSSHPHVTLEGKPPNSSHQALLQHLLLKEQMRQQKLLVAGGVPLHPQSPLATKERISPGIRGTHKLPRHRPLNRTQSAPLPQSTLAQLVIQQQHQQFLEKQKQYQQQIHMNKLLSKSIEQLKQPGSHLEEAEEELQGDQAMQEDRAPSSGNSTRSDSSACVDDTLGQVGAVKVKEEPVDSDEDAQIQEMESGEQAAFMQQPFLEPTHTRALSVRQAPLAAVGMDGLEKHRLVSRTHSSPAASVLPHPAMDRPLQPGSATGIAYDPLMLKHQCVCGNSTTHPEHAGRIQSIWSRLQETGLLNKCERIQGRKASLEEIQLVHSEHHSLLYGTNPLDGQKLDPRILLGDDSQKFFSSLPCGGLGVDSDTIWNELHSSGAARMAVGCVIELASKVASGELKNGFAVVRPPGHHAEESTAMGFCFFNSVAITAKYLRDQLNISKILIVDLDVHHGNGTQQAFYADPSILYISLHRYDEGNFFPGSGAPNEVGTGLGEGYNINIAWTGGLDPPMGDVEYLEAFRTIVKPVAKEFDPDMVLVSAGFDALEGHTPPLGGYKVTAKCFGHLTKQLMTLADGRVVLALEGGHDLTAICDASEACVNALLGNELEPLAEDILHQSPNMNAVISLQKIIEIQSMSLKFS

On to `NC(=O)c1ccccc1Nc1cccc(OCCc2ccccc2)c1`, for which the figures for the IC50 in experiment [1], in experiment [2] and in experiment [4] were more than 30 µM, 1000 nM and more than 30 µM, respectively. The inhibition result in experiment [3] is “inactive”.

As a reminder, the IC50 is the concentration that gives 50% inhibition.
